This assay is described as follows: Bax/Bak-independent caspase signal in fibroblasts – cell-based, mouse embryonic fibroblasts, luminescence, dry powder, set 3, counter-screen for A1 inhibitor project, dose response (AID 504403). The following applies: Bax/Bak-/- MEF caspase activation, CaspaseGlo luminescence, 3 h. An outline of the steps:
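System: Bax/Bak double-knockout mouse embryonic fibroblasts (MEFs) | Input: 2500 cells/well | Signal: Caspase-Glo luminescent caspase assay | Buffer or medium: RPMI-1640, 10% heat-inactivated FBS | Incubation: Compound 3 h at 37 °C, pre-read cooling 30 min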

Setting [1] is: measured here: test 2 replicate, at 35 µM, stronger effect = higher value.

The source made the active and inactive calls.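 The calls were made as follows: active = active in every replicate test, each curve reaching caspase activation of 10% of the positive control signal; inconclusive = replicate tests disagree, some active and some inactive; inactive = inactive in every replicate test.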

As for `O=c1[nH]c2ccccc2c(O)c1[N+](=O)[O-]`, the caspase activation is 0.504% (inactive) (at 35 µM (top of the series)) and -0.232% under setting [1].
For `O=C(COc1ccc(Cl)cc1Cl)NNc1nc(N2CCOCC2)nc(N2CCOCC2)n1`, the caspase activation (at 35 µM (top of the series)) is -0.22% (inactive) and the caspase activation under setting [1] came out at 0.018%.
For `Cn1c(=O)c([N+](=O)[O-])c(S(C)(=O)=O)c2ccccc21`, in that order: -0.102% (inactive) and -0.421%.
For `Cc1ccc(Sc2c([N+](=O)[O-])c(=O)n(Cc3ccccc3)c3ccccc23)cc1`, in that order: 1.91% (inactive) and -0.307%.
Consider `Cn1c(=O)c([N+](=O)[O-])c(Cl)c2ccccc21`, for which the caspase activation runs as follows: (at 35 µM (top of the series)) 0.366% (inactive); under setting [1], -0.494%.
In the same order, the values of `O=c1c([N+](=O)[O-])c(Cl)c2ccccc2n1Cc1ccccc1` are -0.005% (inactive) and 3.16%.
As for `COc1nc2ccccc2c(Cl)c1[N+](=O)[O-]`, the caspase activation reads like this: (at 35 µM (top of the series)) 0.674% (inactive); under setting [1], 0.222%.
Regarding `COc1ccc(CCNc2nc(N3CCCC3)nc(N3CCCC3)n2)cc1OC`, the caspase activation (at 35 µM (top of the series)) is 0.084% (inactive) and the caspase activation under setting [1] was 0.515%.
In the case of `CC1(C)CCC(c2ccc(Cl)cc2)=C(CN2CCN(c3ccc(C(=O)NS(=O)(=O)c4ccc(N[C@H](CCN5CCOCC5)CSc5ccccc5)c(S(=O)(=O)C(F)(F)F)c4)cc3)CC2)C1`, under setting [1], the call was inactive.
With `COc1ccc(CCNc2nc(N3CCOCC3)nc(N3CCOCC3)n2)cc1OC`, the caspase activation is 0.042% (inactive) (at 35 µM (top of the series)) and 0.071% under setting [1].
In the case of `Cc1ccc(Sc2c([N+](=O)[O-])c(=O)n(C)c3ccccc23)cc1`, the caspase activation runs as follows: (at 35 µM (top of the series)) 0.309% (inactive); under setting [1], -0.613%.
`Cc1ccc(S(=O)(=O)c2c([N+](=O)[O-])c(=O)n(C)c3ccccc23)cc1`: the caspase activation is, setting by setting: (at 35 µM (top of the series)) 0.276% (inactive); under setting [1], 0.073%.
In the same order, the values of `O=c1[nH]c2ccccc2c(Cl)c1[N+](=O)[O-]` are 0.348% (inactive) and 0.47%.
On to `Cn1c(=O)c(Sc2ccccn2)c(Sc2ccccn2)c2ccccc21`, for which the caspase activation runs as follows: (at 35 µM (top of the series)) 0.166% (inactive); under setting [1], -0.337%.
For `Cn1c(=O)c([N+](=O)[O-])c(Sc2ccccn2)c2ccccc21`, in that order: 0.303% (inactive) and 0.033%.
Turning to `COc1nc2ccccc2c(Sc2ccc(C)cc2)c1[N+](=O)[O-]`, the caspase activation is 0.017% (inactive) (at 35 µM (top of the series)) and -0.171% under setting [1].
In the same order, the values of `COc1c([N+](=O)[O-])c(=O)n(C)c2ccccc12` are 0.061% (inactive) and 0.257%.
In the same order, the values of `Cc1ccc(Sc2c(Sc3ccc(C)cc3)c3ccccc3n(Cc3ccccc3)c2=O)cc1` are 0.02% (inactive) and -0.616%.
On to `Cc1ccc(Sc2c(Sc3ccc(C)cc3)c3ccccc3n(C)c2=O)cc1`, for which the caspase activation was -0.06% (inactive) (at 35 µM (top of the series)) and -0.477% under setting [1].
In the case of `COc1ccc(N2CCN(c3nc(NCCc4ccc(OC)c(OC)c4)nc(N4CCOCC4)n3)CC2)cc1`, the caspase activation by setting is: (at 35 µM (top of the series)) 0.143% (inactive); under setting [1], 0.46%.
With `CCn1c(=O)c(Sc2ccc(C)cc2)c(Sc2ccc(C)cc2)c2ccccc21`, the caspase activation (at 35 µM (top of the series)) was 0.078% (inactive) and the caspase activation under setting [1] was -0.17%.
For `COCCn1c(=O)c([N+](=O)[O-])c(Sc2ccc(C)cc2)c2ccccc21`, in that order: 0.682% (inactive) and -0.602%.
In the same order, the values of `COCCn1c(=O)c(Sc2ccc(C)cc2)c(Sc2ccc(C)cc2)c2ccccc21` are -0.103% (inactive) and -0.586%.
Consider `COCCn1c(=O)c([N+](=O)[O-])c(Cl)c2ccccc21`, for which the caspase activation was 0.693% (inactive) (at 35 µM (top of the series)) and -0.136% under setting [1].
For `C/C(=N\Nc1nc(N2CCCCC2)nc(N2CCCCC2)n1)c1ccc(F)cc1`, in that order: -0.284% (inactive) and -0.01%.
For `CCn1c(=O)c([N+](=O)[O-])c(Cl)c2ccccc21`, in that order: 1.21% (inactive) and 3.07%.
In the same order, the values of `CCn1c(=O)c([N+](=O)[O-])c(Sc2ccc(C)cc2)c2ccccc21` are -0.025% (inactive) and -0.559%.

The values above are taken from PubChem BioAssay AID504403 (Broad Institute, 2011).
